Tests used:
[1] = test system: TU-BcX-4IC explants; experiment: Western blot of treated PDX tumor explants; type: cell-based, human; conditions: 24 hours
[2] = test system: TU-BcX-4IC cells; experiment: Phalloidin immunofluorescence with morphometric quantification; type: cell-based, human; conditions: 1 μM, 72 hours
[3] = test system: BT-549 cells; experiment: qRT-PCR of epithelial and mesenchymal genes; type: cell-based, human; conditions: BT-549, 1 μM, 72 hours
How it was run: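 Cells were treated 72 h with test compound (1 μM) or DMSO. Total RNA was column-isolated and checked for quantity and quality by absorbance (260, 280 nm). Then 2 μg total RNA was reverse-transcribed and gene expression measured by qRT-PCR.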

[4] = test system: TU-BcX-4IC tumors; experiment: qRT-PCR of ex vivo treated PDX tumor pieces; type: cell-based, human; conditions: TU-BcX-4IC tumor pieces, 1 μM, 72 hours
[5] = test system: BT549 cells; experiment: Transwell migration assay; type: cell-based, human; conditions: BT549, pretreated 1 μM 72 hours, 24 hours migration
How it was run: (§1)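 Cells were pretreated 72 h with test compound (1 μM) or DMSO, and viable cells were then seeded into transwell chambers for 24 h. Non-migrated cells were removed. Migrated cells were fixed, crystal violet-stained, imaged by brightfield and counted. Counts were normalized to DMSO per cell line; triplicate experiments.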

[6] = target: PLK1 (Homo sapiens, UniProt P53350); experiment: Kinase inhibition assay; type: biochemical; conditions: 1 μM
Chain of PLK1 (P53350 whole entry): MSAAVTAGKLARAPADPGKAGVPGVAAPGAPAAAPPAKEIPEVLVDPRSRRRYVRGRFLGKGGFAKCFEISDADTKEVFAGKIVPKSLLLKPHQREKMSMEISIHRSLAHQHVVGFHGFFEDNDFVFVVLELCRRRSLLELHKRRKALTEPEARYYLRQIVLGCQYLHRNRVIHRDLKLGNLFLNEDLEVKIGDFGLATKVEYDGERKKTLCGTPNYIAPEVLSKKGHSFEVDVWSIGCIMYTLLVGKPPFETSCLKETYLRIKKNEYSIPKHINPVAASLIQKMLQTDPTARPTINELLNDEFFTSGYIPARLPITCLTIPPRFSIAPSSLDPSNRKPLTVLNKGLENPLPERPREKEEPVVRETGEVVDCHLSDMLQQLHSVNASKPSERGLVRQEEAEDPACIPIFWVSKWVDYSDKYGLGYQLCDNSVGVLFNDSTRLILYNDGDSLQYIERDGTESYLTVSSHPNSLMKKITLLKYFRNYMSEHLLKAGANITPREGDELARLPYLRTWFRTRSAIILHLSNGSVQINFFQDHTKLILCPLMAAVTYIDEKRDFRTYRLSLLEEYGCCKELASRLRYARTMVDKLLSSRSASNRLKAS

[7] = test system: TU-BcX-4IC cells; experiment: Crystal violet staining, cells remaining / viability dose-response; type: cell-based, human; conditions: 1 μM, 72 hours
[8] = test system: TU-BcX-2K1 tumors; experiment: qRT-PCR of ex vivo treated PDX tumor pieces; type: cell-based, human; conditions: TU-BcX-2K1 tumor pieces, 1 μM, 72 hours
[9] = test system: MDA-MB-231 cells; experiment: Ki-67 immunofluorescence staining for proliferation; type: cell-based, human; conditions: MDA-MB-231, 1 μM, 72 hours
[10] = target: T1, NEK2 (Homo sapiens, UniProt P51955); experiment: Kinase inhibition assay; type: biochemical; conditions: 1 μM
T1 sequence (P51955 1-445): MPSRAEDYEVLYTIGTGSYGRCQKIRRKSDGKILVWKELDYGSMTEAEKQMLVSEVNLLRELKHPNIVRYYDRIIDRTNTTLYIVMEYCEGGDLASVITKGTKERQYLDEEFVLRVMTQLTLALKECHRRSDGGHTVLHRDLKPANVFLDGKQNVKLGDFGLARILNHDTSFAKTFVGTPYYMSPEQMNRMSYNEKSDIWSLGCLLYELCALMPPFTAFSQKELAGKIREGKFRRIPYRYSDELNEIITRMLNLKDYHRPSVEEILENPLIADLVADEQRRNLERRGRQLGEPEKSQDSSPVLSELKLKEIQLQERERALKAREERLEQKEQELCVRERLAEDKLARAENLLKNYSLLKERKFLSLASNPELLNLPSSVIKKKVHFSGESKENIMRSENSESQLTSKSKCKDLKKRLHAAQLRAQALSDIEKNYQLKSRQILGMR

[11] = test system: MDA-MB-231 cells; experiment: qRT-PCR of epithelial and mesenchymal genes; type: cell-based, human; conditions: MDA-MB-231, 1 μM, 72 hours
How it was run: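 MDA-MB-231 cells in 5% charcoal-stripped DMEM were pre-exposed for 72 h to test compound (1 μM) or DMSO. RNA was then isolated and gene expression measured by quantitative real-time PCR.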

[12] = test system: TU-BcX-49S cells; experiment: qRT-PCR of epithelial and mesenchymal genes; type: cell-based, human
[13] = test system: TU-BcX-2O0 tumors; experiment: qRT-PCR of ex vivo treated PDX tumor pieces; type: cell-based, human; conditions: TU-BcX-2O0 tumor pieces, 1 μM, 72 hours
[14] = target: BRSK2 (Homo sapiens, UniProt Q8IWQ3); experiment: Kinase inhibition assay; type: biochemical; conditions: 1 μM
Chain of BRSK2 (Q8IWQ3 whole entry): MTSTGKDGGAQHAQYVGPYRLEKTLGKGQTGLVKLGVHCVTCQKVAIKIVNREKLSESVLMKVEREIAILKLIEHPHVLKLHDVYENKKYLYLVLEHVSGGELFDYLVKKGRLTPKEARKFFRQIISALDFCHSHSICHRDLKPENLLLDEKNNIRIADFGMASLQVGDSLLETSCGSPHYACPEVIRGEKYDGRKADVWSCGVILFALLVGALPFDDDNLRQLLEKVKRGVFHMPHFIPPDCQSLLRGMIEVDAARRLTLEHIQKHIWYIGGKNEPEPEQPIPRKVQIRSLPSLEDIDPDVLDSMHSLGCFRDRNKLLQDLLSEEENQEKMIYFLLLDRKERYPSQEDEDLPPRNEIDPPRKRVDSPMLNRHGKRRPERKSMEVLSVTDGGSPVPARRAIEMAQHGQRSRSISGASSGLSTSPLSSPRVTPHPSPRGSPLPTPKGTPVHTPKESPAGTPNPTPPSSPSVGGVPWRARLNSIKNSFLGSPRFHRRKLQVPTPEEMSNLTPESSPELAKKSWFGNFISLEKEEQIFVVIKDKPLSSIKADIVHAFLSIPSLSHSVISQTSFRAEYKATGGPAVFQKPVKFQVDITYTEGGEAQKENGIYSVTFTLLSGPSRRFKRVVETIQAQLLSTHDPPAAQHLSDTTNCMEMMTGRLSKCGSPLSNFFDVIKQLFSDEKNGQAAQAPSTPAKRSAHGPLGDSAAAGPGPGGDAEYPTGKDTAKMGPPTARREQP

[15] = test system: TU-BcX-4IC cells; experiment: Transwell migration assay; type: cell-based, human; conditions: pretreated 1 μM 72 hours, 24 hours migration
How it was run: as §1

[16] = test system: TU-BcX-4IC M2 spheres; experiment: In vivo inoculation of pre-treated spheres, tumorigenesis and metastasis; design: species or system SCID/Beige mice; conditions: 100,000 cells per injection
How it was run: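 TU-BcX-4IC M2 spheres were pre-exposed to test compound (1 μM) or DMSO for 72 h under low attachment. Spheres were dissociated to single cells with TrypLE, and only trypan blue-excluding viable cells were used. 100,000 cells/injection went bilaterally into the mammary fat pad of SCID/Beige mice (5/group). Tumours were measured biweekly by caliper, then resected. Mice were killed 20 days later, and lungs and livers were formalin-fixed, paraffin-embedded and H&E-stained for metastases.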

[17] = test system: MDA-MB-231 M2 spheres; experiment: In vivo inoculation of pre-treated spheres, tumorigenesis and metastasis; design: species or system SCID/Beige mice; conditions: MDA-MB-231 M2 spheres pre-treated 1 μM 72 hours; all cell concentrations
How it was run: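 M2 spheres were treated 72 h at 1 μM or with DMSO under low attachment, dissociated with TrypLE, and counted by Trypan Blue so that only viable cells were injected. Cells (1,000–200,000) went bilaterally into the mammary fat pads of SCID/Beige mice (N=5). Tumors were caliper-measured biweekly, then resected; mice were killed 20 days later. Lungs and livers were formalin-fixed, paraffin-embedded and H&E-stained, and metastases were quantified.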

[18] = target: PDGFRB (Homo sapiens, UniProt P09619); experiment: Kinase inhibition assay; type: biochemical; conditions: 1 μM
Chain of PDGFRB (P09619 33-1106): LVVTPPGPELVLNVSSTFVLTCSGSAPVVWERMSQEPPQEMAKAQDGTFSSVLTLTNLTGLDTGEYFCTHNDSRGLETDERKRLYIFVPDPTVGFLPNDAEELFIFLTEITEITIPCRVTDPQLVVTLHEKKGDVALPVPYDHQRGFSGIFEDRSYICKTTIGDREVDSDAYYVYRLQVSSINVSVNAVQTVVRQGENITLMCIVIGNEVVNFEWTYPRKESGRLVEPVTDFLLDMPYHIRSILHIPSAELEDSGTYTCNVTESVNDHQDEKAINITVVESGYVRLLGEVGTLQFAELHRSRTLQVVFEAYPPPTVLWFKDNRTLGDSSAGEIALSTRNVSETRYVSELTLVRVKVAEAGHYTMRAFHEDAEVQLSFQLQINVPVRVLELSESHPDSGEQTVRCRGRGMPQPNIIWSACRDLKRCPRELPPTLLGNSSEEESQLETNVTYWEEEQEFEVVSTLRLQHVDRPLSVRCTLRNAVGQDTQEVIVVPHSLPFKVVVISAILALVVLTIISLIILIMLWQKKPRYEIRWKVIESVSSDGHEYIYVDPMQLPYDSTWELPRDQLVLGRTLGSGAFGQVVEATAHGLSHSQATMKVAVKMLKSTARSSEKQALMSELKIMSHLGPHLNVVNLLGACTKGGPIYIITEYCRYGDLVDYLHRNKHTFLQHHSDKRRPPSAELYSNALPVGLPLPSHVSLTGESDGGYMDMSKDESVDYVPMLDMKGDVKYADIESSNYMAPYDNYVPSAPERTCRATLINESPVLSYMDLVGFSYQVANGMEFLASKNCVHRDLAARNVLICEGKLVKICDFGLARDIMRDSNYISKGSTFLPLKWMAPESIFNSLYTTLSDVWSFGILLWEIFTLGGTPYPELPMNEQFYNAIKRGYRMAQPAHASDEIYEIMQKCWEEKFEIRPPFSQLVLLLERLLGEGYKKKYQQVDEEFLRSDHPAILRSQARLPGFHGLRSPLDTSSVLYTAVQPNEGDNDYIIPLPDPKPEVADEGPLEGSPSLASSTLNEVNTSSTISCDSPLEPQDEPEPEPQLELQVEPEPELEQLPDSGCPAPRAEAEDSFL

[19] = test system: TU-BcX-49S tumors; experiment: qRT-PCR of ex vivo treated PDX tumor pieces; type: cell-based, human; conditions: TU-BcX-49S tumor pieces, 1 μM, 72 hours
[20] = target: LOK (Homo sapiens, UniProt O94804); experiment: Kinase inhibition assay; type: biochemical; conditions: 1 μM
Chain of LOK (O94804 whole entry): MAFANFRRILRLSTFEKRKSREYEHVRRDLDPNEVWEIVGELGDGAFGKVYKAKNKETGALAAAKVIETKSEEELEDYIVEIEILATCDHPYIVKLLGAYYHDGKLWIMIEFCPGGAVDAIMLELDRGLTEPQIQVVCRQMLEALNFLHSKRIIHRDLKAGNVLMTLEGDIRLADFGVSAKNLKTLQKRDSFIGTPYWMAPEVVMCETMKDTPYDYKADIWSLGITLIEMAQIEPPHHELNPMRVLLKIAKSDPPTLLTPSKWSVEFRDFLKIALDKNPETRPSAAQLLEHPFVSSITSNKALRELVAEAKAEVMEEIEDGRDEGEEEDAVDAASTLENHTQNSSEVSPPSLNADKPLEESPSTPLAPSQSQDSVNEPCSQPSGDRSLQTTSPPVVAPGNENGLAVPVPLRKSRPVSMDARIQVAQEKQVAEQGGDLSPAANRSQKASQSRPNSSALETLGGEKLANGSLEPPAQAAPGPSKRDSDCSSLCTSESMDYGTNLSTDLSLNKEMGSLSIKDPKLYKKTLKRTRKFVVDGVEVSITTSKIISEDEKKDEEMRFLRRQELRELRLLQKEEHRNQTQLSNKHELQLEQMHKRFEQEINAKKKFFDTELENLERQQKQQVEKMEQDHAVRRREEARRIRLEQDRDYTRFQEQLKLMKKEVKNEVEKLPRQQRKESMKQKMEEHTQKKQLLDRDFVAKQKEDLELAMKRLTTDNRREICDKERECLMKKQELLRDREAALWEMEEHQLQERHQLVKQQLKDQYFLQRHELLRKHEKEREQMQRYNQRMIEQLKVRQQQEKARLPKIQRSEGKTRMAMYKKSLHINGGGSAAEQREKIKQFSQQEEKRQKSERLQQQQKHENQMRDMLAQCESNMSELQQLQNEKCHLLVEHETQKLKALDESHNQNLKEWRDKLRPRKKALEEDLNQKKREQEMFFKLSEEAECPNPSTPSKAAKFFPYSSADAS

[21] = test system: PDX organoids (PDX-Os) created from TU-BcX-4IC; experiment: Live/dead fluorescence stain of patient-derived organoids; type: cell-based; conditions: 1 μM, 72 hours, Calcein-AM/EthD-III
How it was run: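 Explants (2 × 2 mm) from passaged TU-BcX-4IC tumours were grown out for 7 days in 3D culture, giving mixed tumour and stromal cells. Organoids were moved to ultra-low-attachment spheroid wells and exposed to test compound or DMSO for 72 h. They were then stained with Calcein-AM (2 μM, live) and EthD-III (5 μM, dead) and imaged by confocal microscopy, 5 images per well.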

[22] = TU-BcX-4IC M2 spheres pre-treated 1 μM 72 hours

C[C@@H](Oc1cc(-n2cnc3ccc(NC(=O)NC(C)(C)C)cc32)sc1C(N)=O)c1ccccc1Cl [GSK346294A]
CDH1 protein expression [1]: increased CDH1 protein | MMP9 protein expression [1]: suppressed the mesenchymal-associated proteins MMP9 and ZEB1 | ZEB1 protein expression [1]: suppressed the mesenchymal-associated proteins MMP9 and ZEB1 | Nuclear area fraction [2]: most significantly reduced nuclear area fraction | Total cell area [2]: largest overall areas | CDH1 mRNA expression [3]: significantly reduced CDH1 mRNA expression | MMP9 mRNA expression [3]: Neither GSK346294A nor GSK448459A affected MMP9 expression | SNAI1 mRNA expression [3]: no significant effects on SNAI1 expression | cFOS mRNA expression [3]: suppressive effects in all three TNBC cell lines, although not significantly | MMP9 mRNA levels [4]: did not reduce MMP9 levels | Reversal of mesenchymal phenotype on a transcript level [4]: did not reverse the mesenchymal phenotype | Transwell cell migration [5]: most suppressive effects on cell migration | Activity against PLK1 [6]: strong activity | Number of cells remaining compared to DMSO controls [7]: decreased the number of cells remaining | CD24 mRNA expression [8]: increased CD24 expression | CDH1 mRNA expression [8]: increased epithelial markers CDH1 mRNA expression | Ki-67 positive cells (cell proliferation) [9]: increased the total number of cells expressing the Ki-67 marker | Binding activity to NEK2 [10]: 5% | MMP9 mRNA expression [11]: downregulated MMP9 expression, but not significantly | cFOS mRNA expression [11]: suppressive effects in all three TNBC cell lines, although not significantly | cFOS mRNA expression [12]: Neither GSK346294A nor GSK448459A suppressed cFOS mRNA expression | CDH1 mRNA expression ([12]; compared to DMSO controls): increased CDH1 expression | MMP9 mRNA levels [13]: did not reduce MMP9 levels | Reversal of mesenchymal phenotype on a transcript level [13]: did not reverse the mesenchymal phenotype | Activity against BRSK2 [14]: moderate activity | Transwell cell migration [15]: most suppressive effects on cell migration | Area of liver metastases [16, 22]: did not suppress | Area of lung metastasis [16, 22]: suppressed area of lung metastasis | Total number of lung lesions [16, 22]: significantly suppresses total number of lesions | Tumor formation of pre-treated spheres [16, 22]: significantly suppressed tumor formation | Number of liver metastases ([16]; TU-BcX-4IC MS2 spheres pre-treated 1 μM 72 hours): did not suppress | Area and number of lung and liver metastases [17]: consistently suppressed both overall area and number of metastases in all cell concentrations, although not significantly | Activity against PDGFRB [18]: moderate activity | CDH1 mRNA expression [19]: increased epithelial markers CDH1 mRNA expression | Activity against LOK [20]: moderate activity | Binding activity to LOK [20]: 36% | Cytotoxicity to PDX organoids [21]: not cytotoxic
